We go through four molecules from ChEMBL document CHEMBL3526146, “In vitro and in vivo metabolism and pharmacokinetics of BMS-562086, a potent and orally bioavailable corticotropin-releasing factor-1 receptor antagonist” (Drug Metab Dispos, 2012).

For orientation: clearance means a measure of how efficiently the substance is removed, as volume per time. Broadly, the Cmax is the maximum level reached in the sampled fluid or tissue. The Tmax is the time at which the peak concentration occurs. By Papp A→B is commonly meant how fast a substance crosses the layer from the apical side.

A short description of series [1]: Drug metabolism in bile duct-cannulated Sprague-Dawley rat urine assessed as DPH-124921metabolite level at 30 mg/kg, po after 12 hrs by LC-MS/MS analysis. Type of series: ADME, organism-based. Set-up: dose 30 mg/kg, route oral. The note with it: in vivo. Summed up: (§1)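 Male bile-duct-cannulated Sprague-Dawley rats (n=3), fasted overnight, received 30 mg/kg by gavage in 0.5% methylcellulose. Urine and bile were collected 0-12 h and pooled by equal percentage weight across animals, then centrifuged. Supernatants were profiled by LC/MS/MS. Bile was also treated with β-glucuronidase in pH 4.8 acetate buffer, 37°C, 16 h.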

Series [2] is described as follows: Drug metabolism in bile duct-cannulated Sprague-Dawley rat bile assessed as BMS-572273 metabolite level at 30 mg/kg, po after 12 hrs by LC-MS/MS analysis. Particulars: in vivo. Set-up: dose 30 mg/kg, route oral. Type of series: ADME, organism-based. A digest of the protocol:
as §1

The nature of series [3]: Drug metabolism in bile duct-cannulated Sprague-Dawley rat urine assessed as DPH-123554 metabolite level at 30 mg/kg, po after 12 hrs by LC-MS/MS analysis. Type of series: ADME, organism-based. Set-up: dose 30 mg/kg, route oral. The note with it: in vivo. A digest of the protocol: as §1
Series [4] can be described thus: Terminal half life in Sprague-Dawley rat at 1 mg/kg, iv. Type of series: ADME, organism-based. Set-up: dose 1 mg/kg, route intravenous. The note with it: in vivo, read-out: beta t1/2 (converted). A digest of the protocol: (§2)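 Male Sprague-Dawley rats (n=3 per route, 0.34–0.35 kg) with jugular cannulas, fasted about 18 h before and 4 h after dosing. IV dose of 1 mg/kg in 20% ethanol/saline; oral dose of 5 mg/kg by gavage in 0.5% methylcellulose. Plasma sampled 0–96 h and assayed by LC/MS/MS (LLOQ 1.00 ng/ml). Noncompartmental analysis.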

Series [5] can be described thus: Terminal half life in Sprague-Dawley rat at 5 mg/kg, po. Type of series: ADME, organism-based. Set-up: dose 5 mg/kg, route oral. The note with it: in vivo, read-out: beta t1/2 (converted). Summed up:
as §2

The nature of series [6]: Terminal half life in beagle dog at 1 mg/kg, iv. It counts as ADME, organism-based, Canis lupus familiaris. Set-up: dose 1 mg/kg, route intravenous. Particulars: in vivo, read-out: beta t1/2 (converted). A digest of the protocol:
(§3)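 Male beagle dogs (n=3), one-way IV/PO crossover with a one-week washout, fasted about 15 h before and 4 h after dosing. IV dose of 1 mg/kg as a saphenous bolus in N,N-dimethylacetamide:propylene glycol:water (1:7:2); PO dose of 5 mg/kg by gavage in 0.5% methylcellulose. Plasma sampled 0–96 h and assayed by LC/MS/MS (LLOQ 1.00 ng/ml). Noncompartmental analysis; CL = dose/AUC(INF) after IV; F from dose-normalized AUC ratio.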

Series [7] is described as follows: Plasma clearance in beagle dog at 1 mg/kg, iv. It counts as ADME, organism-based, Canis lupus familiaris. Set-up: dose 1 mg/kg, route intravenous. A digest of the protocol: as §3
Series [8] can be described thus: Cmax in beagle dog at 5 mg/kg, po. Type of series: ADME, organism-based, Canis lupus familiaris. Set-up: dose 5 mg/kg, route oral. Particulars: in vivo. Summed up:
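Male beagle dogs (n=3, 10.1-12.7 kg) in a one-way IV/PO crossover with one-week washout, fasted ~15 h pre-dose and 4 h post-dose. Dosing was 1 mg/kg IV bolus into the saphenous vein in DMA:propylene glycol:water (1:7:2), or 5 mg/kg gavage in 0.5% methylcellulose. Blood was sampled 0-96 h. Plasma was assayed by LC/MS/MS (LLOQ 1.00 ng/ml) with noncompartmental analysis; Cmax was observed directly.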

Series [9] in a line: Tmax in beagle dog at 5 mg/kg, po. Type of series: ADME, organism-based, Canis lupus familiaris. Set-up: dose 5 mg/kg, route oral. The note with it: in vivo. A digest of the protocol:
(§4)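 Male beagles (n=3, 10.1-12.7 kg) in one-way crossover, one-week washout after IV leg; fasted ~15 h before and 4 h after dosing. Single gavage 5 mg/kg in 0.5% aqueous methylcellulose. Plasma sampled 0-96 h, parent measured by validated LC/MS/MS (1.00-1000 ng/ml). Noncompartmental analysis; Tmax taken from observed data.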

A short description of series [10]: Terminal half life in beagle dog at 5 mg/kg, po. It counts as ADME, organism-based, Canis lupus familiaris. Set-up: dose 5 mg/kg, route oral. The note with it: in vivo, read-out: beta t1/2 (converted). Summed up:
as §4

The subject of series [11] is Liver microsome. The experiment in a line: Drug metabolism in human liver microsomes assessed as DPH-123554 metabolite formation at 100 uM after 1 hr in presence of NADPH and ketoconazole. It counts as ADME.
The nature of series [12]: Apparent permeability from apical to basolateral side in human Caco2 cells. Type of series: ADME, cell-based. Particulars: Caco-2. A digest of the protocol:
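Caco-2 cells (passage 50-60) were seeded at 60,000 cells/cm2 on polycarbonate Transwells and cultured 21-25 days. Transport buffer was HBSS with 2% DMA, pH 7.4. Compound was applied apically at 25 µM at 37°C. Only monolayers with TEER 400-500 Ω cm2 at start and end were used, with mannitol as an integrity probe. Papp = (dQ/dt)/(A×C0).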

Series [13] can be described thus: Protein binding in human serum after 3 hrs by equilibrium dialysis. Type of series: ADME, cell-free. The note with it: read-out: PB (converted). Summed up:
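Equilibrium dialysis of serum spiked to final 12.8, 25.6 and 38.5 µM against 134 mM phosphate buffer, pH 7.4, through a 10,000 Da cutoff membrane. Cells rotated at 20 rpm, 37°C, 3 h. Percent unbound taken as buffer concentration divided by serum concentration.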

Series [14] deals with Serum. The series can be described thus: Metabolic stability in rat serum after 3 hrs by equilibrium dialysis. It counts as ADME, cell-free. Summed up: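 Stability assessed in the serum samples from the equilibrium-dialysis setup: compound at final 12.8, 25.6 and 38.5 µM, dialysed against 134 mM phosphate buffer, pH 7.4, at 37°C with rotation at 20 rpm. Samples monitored for degradants over the 3-h incubation.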

A short description of series [15]: Drug metabolism in cynomolgus monkey cryopreserved hepatocytes assessed as […] at 25 uM after 3 hrs by HPLC analysis. It counts as ADME, cell-based, Macaca fascicularis, Hepatocyte.
A short description of series [16]: Drug metabolism in cynomolgus monkey cryopreserved hepatocytes assessed as 7-hydroxycoumarin formation at 25 uM after 3 hrs by HPLC analysis. It counts as ADME, cell-based, Macaca fascicularis, Hepatocyte.
Series [17] in a line: Drug metabolism in human cryopreserved hepatocytes assessed as 7-hydroxycoumarin formation at 25 uM after 3 hrs by HPLC analysis. It counts as ADME, cell-based, Hepatocyte.
Series [18] in a line: Drug metabolism in mouse hepatocytes assessed as decrease of compound level at 25 uM after 3 hrs by HPLC analysis. It counts as ADME, cell-based, Hepatocyte. The note with it: read-out: Drug metabolism.
A short description of series [19]: Drug metabolism in mouse hepatocytes assessed as at 25 uM after 3 hrs by HPLC analysis.

`COc1ccc(-c2c(C)nn3c(N)nc(C)nc23)c(C)n1`: the Drug metabolism entry in series [1] is given as “metabolite_detected”.

For `COc1ccc(-c2c(C)nn3c(O)nc(C)nc23)c(C)n1`, the Drug metabolism result in series [2] is recorded as “metabolite_detected”.

For `CC[C@@H](C)Nc1nc(C)nc2c(-c3ccc(O)nc3C)c(C)nn12`, the Drug metabolism entry in series [3] is “metabolite_detected”.

For the molecule `CC[C@@H](C)Nc1nc(C)nc2c(-c3ccc(OC)nc3C)c(C)nn12` [PEXACERFONT], the half-life was 13.5 h in [4], 13.8 h in series [5], 43.9 h in series [6] and 46.7 h in [10]. Besides, the clearance in series [7] came to 11.6 mL/min/kg. The molecule further came in with a Cmax in series [8] of 1800 nM. Also, the Tmax in [9] amounted to 0.75 h. The Drug metabolism entry in series [11] is reported as “metabolite_not_detected”; in series [15], “metabolite_detected”; in series [16] it was “metabolite_detected”; in [17] it was “metabolite_detected”; in series [19] it was “metabolite_detected”. Also, in series [12], the Papp A→B is 17 ×10⁻⁶ cm/s. The fraction unbound at 3 h in series [13] is 0.039. Moreover, in series [14], the Stability entry is recorded as “Stable”. The metabolised at 3 h, 25 µM in [18] was found to be 75%.
